Measured values taken from PMC7655718 (The Journal of antibiotics, 2020).
In brackets after ≈: the same amount, converted by molar mass. Read-outs that look alike come from different tables or passages of the source.

Experiments:
[1] = system: S. epidermidis 700296 (Se); test: MIC, microdilution with resazurin; assay type: cell-based; details: Staphylococcus epidermidis, read-out: MIC Se
Method in brief: (§1)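 Compounds dissolved in DMSO at 2 mg/mL. Overnight blood-agar colonies were suspended in PBS to 0.5 McFarland, then diluted in Mueller Hinton broth to about 1x10^6 cfu/mL with resazurin (1:1000 of 0.1% w/v stock). Twofold DMSO dilutions were added 1:40, giving 50 to 0.4 μg/mL at 2.5% DMSO. Incubation was 35 °C for 16-20 h. Blue/non-turbid wells counted as inhibited, pink/turbid as grown.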

[2] = system: human embryonic kidney cell line (HEK293); test: Toxicity against HEK293 cell line; assay type: cell-based; details: HEK293 IC50 over MIC; as high as
[3] = system: S. aureus ATCC 700699 (Sa99); test: MIC, microdilution with resazurin; assay type: cell-based; details: Staphylococcus aureus, ATCC700699, read-out: MIC Sa99
Method in brief: as §1

[4] = system: S. aureus ATCC 33592 (Sa92); test: MIC, microdilution with resazurin; assay type: cell-based; details: Staphylococcus aureus, ATCC33592, read-out: MIC Sa92
Method in brief: as §1

[5] = system: S. aureus ATCC 25923 biofilm formation; test: Biofilm inhibition assay; assay type: cell-based, Staphylococcus aureus
Method in brief: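 Blood-agar culture was suspended in PBS (0.5 McFarland), then diluted 1:100 in yeast extract casamino acid broth (about 1x10^6 cfu/mL). Compound at 2xMIC, MIC and 0.5xMIC was added before biofilm formation, in triplicate, with broth-only and bacteria+DMSO controls. Incubation was 35 °C for 24 h. Wells were PBS-washed, dried, stained with 0.1% crystal violet, solubilised in 33% acetic acid and read at 620 nm. % inhibition = [1−(ODcompound−ODbroth)/(ODdmso−ODbroth)]×100, from mean and SD.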

[6] = system: S. aureus BAA-2312 (Sa12); test: MIC, microdilution with resazurin; assay type: cell-based; details: Staphylococcus aureus, BAA2312, read-out: MIC Sa12
Method in brief: as §1

[7] = system: A. baumannii ATCC 19606 (type strain, Ab06); test: MIC and MBC; assay type: cell-based, Acinetobacter baumannii; details: Acinetobacter baumannii
Method in brief: as §1

[8] = system: B. subtilis ATCC 6623 (Bs); test: MIC, microdilution with resazurin; assay type: cell-based, Bacillus subtilis; details: Bacillus subtilis, ATCC6623, read-out: MIC Bs
[9] = system: S. aureus ATCC 25923 (Sa23); test: MIC, microdilution with resazurin; assay type: cell-based; details: Staphylococcus aureus, ATCC25923, read-out: MIC Sa23
Method in brief: as §1

[10] = system: S. aureus ATCC 33591 (Sa91); test: MIC, microdilution with resazurin; assay type: cell-based; details: Staphylococcus aureus, ATCC33591, read-out: MIC Sa91
Method in brief: as §1

[11] = system: S. aureus ATCC 33599 (MRSA); test: BacLight membrane permeability assay; assay type: cell-based, Staphylococcus aureus; details: versus positive control vancomycin
[12] = system: S. aureus ATCC 25923 preformed biofilm; test: Biofilm destruction assay; assay type: cell-based, Staphylococcus aureus; details: 2xMIC
Method in brief: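 Biofilm was first grown in 96-well plates for 24 h at 35 °C and washed with PBS to remove unadhered cells. Fresh yeast extract casamino acid broth was added with compound at 2xMIC, MIC or 0.5xMIC, or DMSO, in triplicate, plus broth-only wells. Incubation was 35 °C for 24 h. Crystal violet was stained, solubilised and read at 620 nm. % destruction = [1−(ODcompound−ODbroth)/(ODdmso−ODbroth)]×100, from triplicate means.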

[13] = system: A. baumannii ATCC 747 (Ab47); test: MIC, microdilution with resazurin; assay type: cell-based, Acinetobacter baumannii; details: for MIC: Acinetobacter baumannii, ATCC747, read-out: MIC Ab47
Method in brief: as §1

[14] = system: tested Gram-positive bacterial strains; test: MIC, text summary over tested Gram-positive strains; assay type: cell-based; details: for MIC: read-out: MIC value as low as
[15] = system: tested A. baumannii strains; test: MIC, text summary over A. baumannii strains; assay type: cell-based, Acinetobacter baumannii; details: Acinetobacter baumannii, read-out: MIC value as low as
Method in brief: as §1

[16] = system: A. baumannii ATCC BAA-1605 (Ab05); test: MIC, microdilution with resazurin; assay type: cell-based, Acinetobacter baumannii
Method in brief: as §1

A. baumannii ATCC 19606 = test: Time kill assay; assay type: cell-based, Acinetobacter baumannii; details: 4xMIC
Method in brief: (§2)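 Growth curves by optical density set the log phase. Log-phase bacteria (about 2 h shaking in Mueller Hinton broth II) were diluted in warm broth to about 3x10^6 cfu/mL. They were exposed to compound at 4xMIC (other multiples where indicated), in triplicate, at 35 °C. Colistin (A. baumannii) or vancomycin (S. aureus) and DMSO were included. Samples at 0, 2, 4, 6, 8, 10, 12 and 24 h were counted by drop plate on blood agar (18-24 h, 35 °C). Log cfu/mL was plotted against time.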

[17] = system: S. aureus ATCC 33599 (MRSA); test: MIC and MBC; assay type: cell-based, Staphylococcus aureus; details: Staphylococcus aureus, ATCC33599|MRSA
Method in brief: as §1

[18] = system: S. aureus ATCC 33599 (MRSA); test: Time kill assay; assay type: cell-based, Staphylococcus aureus; details: 4xMIC
Method in brief: as §2

[19] = MIC and 0.5xMIC tested, 24 hours

Row | SMILES | MIC [1] [µg/mL] | MIC [3] [µg/mL] | MIC [4] [µg/mL] | MIC [6] [µg/mL] | MIC ([7]; ATCC19606, read-out: MIC Ab06) [µg/mL] | MIC [8] [µg/mL] | MIC [9] [µg/mL] | MIC [10] [µg/mL] | MIC [13] [µg/mL] | MBC ([7]; ATCC19606) [µg/mL] | MIC ([7]; ATCC19606) [µg/mL] | MIC [14] [µg/mL] | destruction of preformed biofilm [12, 19] | MBC [17] [µg/mL] | MIC [17] [µg/mL] | other results
1 | O=C(O)c1ccc(-n2cc(/C=N/Nc3cc(F)ccc3F)c(-c3ccc4ccccc4c3)n2)cc1 [Compound 19] | 3.12 (≈ 6.67 µM) | 0.78 (≈ 1.67 µM) | 1.56 (≈ 3.33 µM) | 3.12 (≈ 6.67 µM) | > 50 | 3.12 (≈ 6.67 µM) | 1.56 (≈ 3.33 µM) | 3.12 (≈ 6.67 µM) | > 50 | – | – | – | – | – | – | selectivity factor (IC50/MIC) [2]: ≤ 48.7; inhibition of biofilm formation ([5]; 2xMIC, MIC and 0.5xMIC concentrations, 24 hours): most effective compound; membrane disruption activity, PI/SYTO-9 ratio [11]: more potent membrane disruption activity than vancomycin; destruction of preformed biofilm [12]: potent activity; antimicrobial activity against the tested strains [14]: enhanced activity against all the tested strains
2 | O=C(O)c1ccc(-n2cc(/C=N/Nc3cccc(F)c3)c(-c3ccc4ccccc4c3)n2)cc1 [Compound 15] | 6.25 (≈ 13.9 µM) | 1.56 (≈ 3.46 µM) | 3.12 (≈ 6.94 µM) | 12.5 (≈ 27.7 µM) | 6.25 (≈ 13.9 µM) | 12.5 (≈ 27.7 µM) | 6.25 (≈ 13.9 µM) | 12.5 (≈ 27.7 µM) | 12.5 (≈ 27.7 µM) | 12.5 (≈ 27.7 µM) | 6.25 (≈ 13.9 µM) | ≥ 1.56 | – | – | – | MIC [15]: ≥ 6.25 µg/mL
3 | O=C(O)c1ccc(-n2cc(/C=N/Nc3ccc(Br)cc3)c(-c3ccc4ccccc4c3)n2)cc1 [Compound 18] | 12.5 (≈ 24.4 µM) | 0.78 (≈ 1.53 µM) | 3.12 (≈ 6.11 µM) | 12.5 (≈ 24.4 µM) | 1.56 (≈ 3.05 µM) | 6.25 (≈ 12.2 µM) | 6.25 (≈ 12.2 µM) | 12.5 (≈ 24.4 µM) | 6.25 (≈ 12.2 µM) | 12.5 (≈ 24.4 µM) | 1.56 (≈ 3.05 µM) | – | – | – | – | MIC Ab05 [16]: moderate growth inhibitor; time kill effect (A. baumannii ATCC 19606; 24 hours at 35 °C): bacteriostatic effect; increase in log10 cfu/mL of the bacterial population (A. baumannii ATCC 19606; through 24 hours): ≤ 2 fold; MIC Ab47 ([13]; A. baumannii ATCC 747): moderate growth inhibitor
4 | O=C(O)c1ccc(-n2cc(/C=N/Nc3ccc(C(F)(F)F)cc3)c(-c3ccc4ccccc4c3)n2)cc1 [Compound 25] | 25 (≈ 50 µM) | 0.78 (≈ 1.56 µM) | 0.78 (≈ 1.56 µM) | 12.5 (≈ 25 µM) | > 50 | 1.56 (≈ 3.12 µM) | 0.78 (≈ 1.56 µM) | 25 (≈ 50 µM) | > 50 | – | – | ≥ 0.78 | excellent ability to eliminate the preformed biofilms | 25 (≈ 50 µM) | 0.78 (≈ 1.56 µM) | inhibition of biofilm formation ([5]; 2xMIC): potent biofilm inhibition activity
5 | CN[C@H](CC(C)C)C(=O)N[C@H]1C(=O)N[C@@H](CC(N)=O)C(=O)N[C@H]2C(=O)N[C@H]3C(=O)N[C@H](C(=O)N[C@H](C(=O)O)c4cc(O)cc(O)c4-c4cc3ccc4O)[C@H](O)c3ccc(c(Cl)c3)Oc3cc2cc(c3O[C@@H]2O[C@H](CO)[C@@H](O)[C@H](O)[C@H]2O[C@H]2C[C@](C)(N)[C@H](O)[C@H](C)O2)Oc2ccc(cc2Cl)[C@H]1O [VC, vancomycin, reference compound] | 3.12 (≈ 2.16 µM) | 3.12 (≈ 2.16 µM) | 0.39 (≈ 0.269 µM) | 0.78 (≈ 0.538 µM) | > 50 | 0.195 (≈ 0.135 µM) | 1.56 (≈ 1.08 µM) | 3.12 (≈ 2.16 µM) | > 50 | – | – | – | almost failed to show any activity | 6.25 (≈ 4.31 µM) | 3.12 (≈ 2.16 µM) | time until bacteria were eliminated [18]: ≤ 8 h; time kill effect ([18]; 24 hours at 35 °C): mildly bactericidal; inhibition of biofilm formation ([5]; 0.5xMIC): weak inhibition; inhibition of biofilm formation ([5]; 2xMIC and MIC concentration): potent inhibition
